# Data published in ChEMBL document CHEMBL5370587, “Fungal Anthraquinone Photoantimicrobials Challenge the Dogma of Cationic Photosensitizers” (J Nat Prod, 2023).
# Assays:
# [1] = test system: Staphylococcus aureus; assay: Antibacterial activity against Staphylococcus aureus DSM1104 assessed as reduction in microbial growth preincubated for 60 mins under dark condition and measured after 20 to 24 hrs at room temperature by muller hinton broth based dilution assay; format: functional; conditions: time 20-24 hrs
# How it was run: (§1)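 Bacteria grown overnight at 37 °C for 15−18 h in the dark, then set to 0.5 McFarland (read at 600 nm) and diluted 1:50 in Müller-Hinton broth to (2–8) × 10⁵ CFU/mL. Dark plate held at room temperature, then incubated at 37 °C. After 20−24 h, turbidity was read against the untreated growth control, with blanks subtracted. Compounds tested at ≥10 concentrations in biological triplicate.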
# [2] = test system: AGS; assay: Phototoxicity against human AGS cells assessed as reduction in cell growth preincubated with compound for 24 hrs under dark condition and measured after 48 hrs by SRB assay; format: functional, cell-based; conditions: light or radiation study
# How it was run: (§2)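 Dark control plate processed the same way: cells (A549 2000, AGS 2500, T24 1500 per well) in Opti-MEM with 2.4% FCS, dosed at 25.0−0.3 μM 24 h after seeding. Medium renewed after 24 h, then 48 h further at 37 °C, 5% CO2 without light. SRB read-out at 540 nm after TCA fixation. EC50 with 95% CI from variable-slope fit.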
# [3] = test system: Escherichia coli; assay: Antibacterial activity against Escherichia coli DSM1103 assessed as reduction in microbial growth preincubated for 60 mins under dark condition followed by 428 to 530 nm light irradiation and measured after 20 to 24 hrs by muller hinton broth based dilution assay; format: functional; conditions: DSM1103, light or radiation study, time 21-25 hrs
# How it was run: (§3)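 Bacterial inoculum set to 0.5 McFarland (600 nm) and diluted 1:50 in Müller-Hinton broth to (2–8) × 10⁵ CFU/mL. After 60 min dark preincubation the plate received H = 30 J/cm² from LED panels (468±27, 519±33, 478±22 or 523±33 nm). Incubated at 37 °C in the dark for 20−24 h. Turbidity read against growth control, blanks subtracted. ≥10 concentrations, biological triplicate.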
# [4] = test system: Candida albicans; assay: Antifungal activity against Candida albicans 501670 assessed as reduction in microbial growth preincubated for 60 mins under dark condition followed by 428 to 530 nm light irradiation and measured after 20 to 24 hrs by muller hinton broth based dilution assay; format: functional; conditions: Candida albicans, 501670, light or radiation study; in the assay text read “RPMI-1640” for “muller hinton broth”; time 21-25 hrs
# How it was run: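 Yeast set to 0.5 McFarland (530 nm), diluted 1:10 in double-strength RPMI-1640 to (0.5−2.5) × 10⁵ CFU/mL. Irradiated at H = 30 J/cm² after 60 min dark preincubation, then kept dark at 37 °C for 20−24 h. Growth inhibition by turbidity versus growth control, blanks subtracted. ≥10 concentrations in biological triplicate.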
# [5] = test system: AGS; assay: Phototoxicity against human AGS cells assessed as reduction in cell growth preincubated with compound for 24 hrs followed by blue light irradiation at 468 nm for 7 mins 30 sec and measured after 48 hrs by SRB assay; format: functional, cell-based; conditions: light or radiation study
# How it was run: (§4)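 Cells (A549 2000, AGS 2500, T24 1500 per well) seeded in Opti-MEM with 2.4% FCS. After 24 h, treated with 25.0−0.3 μM (six levels). After another 24 h, medium was replaced and cells got blue light (468±27 nm, 9.3 J/cm²). Held 48 h at 37 °C, 5% CO2, then TCA-fixed and SRB-stained, read at 540 nm. EC50 from variable-slope fit with 95% CI.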
# [6] = test system: Staphylococcus aureus; assay: Antibacterial activity against Staphylococcus aureus DSM1104 assessed as reduction in microbial growth preincubated for 60 mins under dark condition followed by 428 to 530 nm light irradiation and measured after 20 to 24 hrs by muller hinton broth based dilution assay; format: functional; conditions: DSM1104, light or radiation study, time 21-25 hrs; how it was run: as §3
# [7] = test system: A549; assay: Phototoxicity against human A549 cells assessed as reduction in cell growth preincubated with compound for 24 hrs under dark condition and measured after 48 hrs by SRB assay; format: functional, cell-based; conditions: A549, light or radiation study; how it was run: as §2
# [8] = test system: T-24; assay: Phototoxicity against human T24 cells assessed as reduction in cell growth preincubated with compound for 24 hrs followed by blue light irradiation at 468 nm for 7 mins 30 sec and measured after 48 hrs by SRB assay; format: functional, cell-based; conditions: T-24, light or radiation study; how it was run: as §4
# [9] = test system: A549; assay: Phototoxicity against human A549 cells assessed as reduction in cell growth preincubated with compound for 24 hrs followed by blue light irradiation at 468 nm for 7 mins 30 sec and measured after 48 hrs by SRB assay; format: functional, cell-based; conditions: A549, light or radiation study; how it was run: as §4
# [10] = test system: Escherichia coli; assay: Antibacterial activity against Escherichia coli DSM1103 assessed as reduction in microbial growth preincubated for 60 mins under dark condition and measured after 20 to 24 hrs at room temperature by muller hinton broth based dilution assay; format: functional; conditions: time 20-24 hrs; how it was run: as §1
# [11] = test system: T-24; assay: Phototoxicity against human T24 cells assessed as reduction in cell growth preincubated with compound for 24 hrs under dark condition and measured after 48 hrs by SRB assay; format: functional, cell-based; conditions: T-24, light or radiation study; how it was run: as §2
# [12] = test system: Candida albicans; assay: Antifungal activity against Candida albicans 501670 assessed as reduction in microbial growth preincubated for 60 mins under dark condition and measured after 20 to 24 hrs at room temperature by RPMI-1640 based dilution assay
# [13] = test system: T-24; assay: Phototoxicity against human T24 cells assessed as reduction in cell growth preincubated with compound for 24 hrs followed by green light irradiation at 519 nm for 22 mins 23 sec and measured after 48 hrs by SRB assay; format: functional, cell-based; conditions: T-24, light or radiation study
# How it was run: (§5)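 Cells (A549 2000, AGS 2500, T24 1500 per well) seeded in Opti-MEM with 2.4% FCS and dosed 24 h later at six concentrations, 25.0−0.3 μM. After a further 24 h, fresh medium was added and cells got green light (519±33 nm, 30.0 J/cm²). Then 48 h at 37 °C, 5% CO2. Read-out by TCA fixation, SRB stain and absorbance at 540 nm. EC50 from Hill fit with 95% CI.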
# [14] = test system: Staphylococcus aureus; assay: Antibacterial activity against Staphylococcus aureus DSM1104 assessed as reduction in microbial growth preincubated for 60 mins under dark condition followed by 478 nm light irradiation and measured after 20 to 24 hrs by muller hinton broth based dilution assay; format: functional; conditions: DSM1104, light or radiation study, time 21-25 hrs
# How it was run: (§6)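 PhotoMIC (modified EUCAST broth microdilution): 0.5 McFarland suspensions diluted 1:50 in Mueller-Hinton broth (bacteria, 2–8 × 10⁵ CFU/mL) or 1:10 in double-strength RPMI-1640 (yeast, 0.5–2.5 × 10⁵ CFU/mL); ≥10 concentrations, biological triplicates; 60 min dark preincubation, then 30 J/cm² irradiation or dark duplicate plate; 37 °C, 20–24 h; turbidity versus growth control, blanks subtracted.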
# [15] = test system: AGS; assay: Phototoxicity against human AGS cells assessed as reduction in cell growth preincubated with compound for 24 hrs followed by green light irradiation at 519 nm for 22 mins 23 sec and measured after 48 hrs by SRB assay; format: functional, cell-based; conditions: light or radiation study; how it was run: as §5
# [16] = test system: Staphylococcus aureus; assay: Antibacterial activity against Staphylococcus aureus DSM1104 assessed as reduction in microbial growth preincubated for 60 mins under dark condition followed by 530 nm light irradiation and measured after 20 to 24 hrs by muller hinton broth based dilution assay; format: functional; conditions: DSM1104, light or radiation study, time 21-25 hrs; how it was run: as §6
# [17] = test system: Escherichia coli; assay: Antibacterial activity against Escherichia coli DSM1103 assessed as reduction in microbial growth preincubated for 60 mins under dark condition followed by 428 nm light irradiation and measured after 20 to 24 hrs by muller hinton broth based dilution assay; format: functional; conditions: DSM1103, light or radiation study, time 21-25 hrs; how it was run: as §6
# [18] = test system: Candida albicans; assay: Antifungal activity against Candida albicans 501670 assessed as reduction in microbial growth preincubated for 60 mins under dark condition followed by 530 nm light irradiation and measured after 20 to 24 hrs by RPMI-1640 based dilution assay; conditions: Candida albicans, 501670, light or radiation study
# [19] = test system: Staphylococcus aureus; assay: Antibacterial activity against Staphylococcus aureus DSM1104 assessed as reduction in microbial growth preincubated for 60 mins under dark condition followed by 428 nm light irradiation and measured after 20 to 24 hrs by muller hinton broth based dilution assay; format: functional; conditions: DSM1104, light or radiation study, time 21-25 hrs; how it was run: as §6
# [20] = test system: T-24; assay: Photo index, ratio of EC50 for human T24 cells killed in the absence of light to EC50 for human T24 cells killed after irradiation; format: functional
# How it was run: (§7)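 SRB assay: cells seeded in Opti-MEM with 2.4% FCS, treated 24 h later with 0.3–25.0 μM, medium replaced after 24 h. Duplicate plates were irradiated with blue light (468 nm, 9.3 J/cm²) or green light (519 nm, 30.0 J/cm²), or kept dark, then held 48 h at 37 °C, 5% CO₂. EC50 from Hill fit; photoindex = EC50 dark / EC50 irradiated.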
# [21] = test system: A549; assay: Photo index, ratio of EC50 for human A549 cells killed in the absence of light to EC50 for human A549 cells killed after irradiation; format: functional; how it was run: as §7
# [22] = test system: A549; assay: Phototoxicity against human A549 cells assessed as reduction in cell growth preincubated with compound for 24 hrs followed by green light irradiation at 519 nm for 22 mins 23 sec and measured after 48 hrs by SRB assay; format: functional, cell-based; conditions: A549, light or radiation study; how it was run: as §5
# [23] = test system: Candida albicans; assay: Antifungal activity against Candida albicans 501670 assessed as reduction in microbial growth preincubated for 60 mins under dark condition followed by 428 nm light irradiation and measured after 20 to 24 hrs by RPMI-1640 based dilution assay; conditions: Candida albicans, 501670, light or radiation study
# [24] = test system: Candida albicans; assay: Antifungal activity against Candida albicans 501670 assessed as reduction in microbial growth preincubated for 60 mins under dark condition followed by 478 nm light irradiation and measured after 20 to 24 hrs by RPMI-1640 based dilution assay; conditions: Candida albicans, 501670, light or radiation study
MIC [1] [µM],MIC [3] [µM],MIC [4] [µM],MIC [6] [µM],MIC [10] [µM],MIC [12] [µM],SMILES,EC50 [2] [µM],EC50 [5] [µM],EC50 [7] [µM],EC50 [8] [µM],EC50 [9] [µM],EC50 [11] [µM],also measured
> 115,> 115,> 115,> 115,> 115,> 115,Cc1cc(O[C@@H]2O[C@H](CO)[C@@H](O)[C@H](O)[C@H]2O)c2c(c1)C(=O)c1cc(O)cc(O)c1C2=O,> 25,> 25,> 25,> 25,> 25,> 25,–
1.4,–,–,–,–,–,CC[C@H]1OC(=O)[C@H](C)[C@@H](O[C@H]2C[C@@](C)(OC)[C@@H](O)[C@H](C)O2)[C@H](C)[C@@H](O[C@@H]2O[C@H](C)C[C@H](N(C)C)[C@H]2O)[C@](C)(O)C[C@@H](C)C(=O)[C@H](C)[C@@H](O)[C@]1(C)O [ERYTHROMYCIN],–,–,–,–,–,–,–
> 84,> 84,> 84,> 84,> 84,> 84,Cc1cc(O[C@@H]2O[C@H](CO)[C@@H](O)[C@H](O)[C@H]2O)c2c(c1)C(=O)c1cc(O[C@@H]3O[C@H](CO)[C@@H](O)[C@H](O)[C@H]3O)cc(O)c1C2=O,> 25,> 25,> 25,> 25,> 25,> 25,–
> 79,–,–,–,–,> 79,COc1c(O)c(O)c2c(c1O)C(=O)c1cc(C)cc(O)c1C2=O,> 25,> 25,> 25,> 25,> 25,24.7,EC50 [13]: 11.6 µM; MIC [14]: 4.74 µM; EC50 [15]: > 25 µM; MIC [16]: 2.37 µM; MIC [17]: > 79 µM; MIC [18]: 39.5 µM; MIC [19]: 39.5 µM; Ratio EC50 [20]: 2.1; Ratio EC50 [21]: >1.5; EC50 [22]: 16.2 µM; MIC [23]: 39.5 µM; MIC [24]: 19.7 µM
